In ChEMBL document CHEMBL1155217, “Synthesis and evaluation of 3-(dihydroxyboryl)benzoic acids as D,D-carboxypeptidase R39 inhibitors” (J Med Chem, 2009):
Residue numbers refer to the chain shown, from its start.

How the values were obtained:
[1] = target: D-alanyl-D-alanine carboxypeptidase (Actinomadura sp. R39, UniProt P39045); experiment: Inhibition of Actinomadura sp. R39 penicillin-binding protein preincubated for 60 mins before addition of substrate mixture of (R)-[2-(benzoylamino)propionylsulfanyl]acetic acid and 5,5'-dithiobis(2-nitrobenzoic acid)
Outline: (§1)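 Purified R39 (3.5 nM) preincubated with compound in 10 mM sodium phosphate pH 7.2, 100 mM NaCl, 100 mM D-alanine, 0.01 mg/mL BSA, 60 min, 25 °C. S2d then added (final 1 mM) with DTNB (final 0.5 mM; 1% v/v DMF). Initial hydrolysis rate read at 412 nm. Spontaneous substrate hydrolysis was measured without enzyme. Triplicates. IC50 from nonlinear regression of RA across a concentration range.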

Streptococcus pneumoniae = experiment: Inhibition of Streptococcus pneumoniae PBP1B assessed as residual activity at 1 mM after 60 mins by SDS-PAGE
[2] = target: D-alanyl-D-alanine carboxypeptidase (Actinomadura sp. R39) (UniProt P39045); experiment: Inhibition of Actinomadura sp. R39 penicillin-binding protein at 0.5 mM preincubated for 60 mins before addition of substrate mixture of (R)-[2-(benzoylamino)propionylsulfanyl]acetic acid and 5,5'-dithiobis(2-nitrobenzoic acid)
Outline: (§2)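 Purified Actinomadura R39 D,D-peptidase (3.5 nM) was preincubated with compound for 60 min at 25 °C. S2d (1 mM final) and DTNB (0.5 mM final) were then added, with 1% v/v DMF. Initial rate was read at 412 nm, corrected for enzyme-free hydrolysis, in triplicate.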

[3] = target: T1, Penicillin-binding protein 2X (Streptococcus pneumoniae R6) (UniProt P59676); experiment: Inhibition of penicillin-sensitive Streptococcus pneumoniae R6 PBP2X assessed as residual activity at 500 uM preincubated for 60 mins before addition of substrate mixture of (R)-[2-(benzoylamino)propionylsulfanyl]acetic acid and 5,5'-dithiobis(2-nitrobenzoic acid)
T1 sequence (whole entry): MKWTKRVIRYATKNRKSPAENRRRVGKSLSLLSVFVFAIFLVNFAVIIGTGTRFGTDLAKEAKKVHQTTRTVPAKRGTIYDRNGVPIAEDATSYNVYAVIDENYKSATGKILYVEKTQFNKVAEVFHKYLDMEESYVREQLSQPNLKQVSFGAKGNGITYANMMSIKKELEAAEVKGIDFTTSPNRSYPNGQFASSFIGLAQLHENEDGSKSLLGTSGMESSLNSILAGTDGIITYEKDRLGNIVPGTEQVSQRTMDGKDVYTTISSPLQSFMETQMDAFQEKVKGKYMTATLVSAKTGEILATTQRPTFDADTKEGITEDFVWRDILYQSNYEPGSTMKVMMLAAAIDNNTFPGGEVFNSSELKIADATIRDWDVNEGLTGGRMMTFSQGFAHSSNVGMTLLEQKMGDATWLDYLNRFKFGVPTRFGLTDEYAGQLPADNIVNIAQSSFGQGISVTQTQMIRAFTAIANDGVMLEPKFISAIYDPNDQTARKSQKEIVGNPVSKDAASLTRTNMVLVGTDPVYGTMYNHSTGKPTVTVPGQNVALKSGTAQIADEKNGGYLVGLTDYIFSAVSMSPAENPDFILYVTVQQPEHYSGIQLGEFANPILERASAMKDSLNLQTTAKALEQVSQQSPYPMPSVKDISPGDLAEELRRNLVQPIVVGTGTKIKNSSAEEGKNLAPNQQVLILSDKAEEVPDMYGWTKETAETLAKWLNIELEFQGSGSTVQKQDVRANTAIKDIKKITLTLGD
Outline: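 S. pneumoniae PBP2xR6 (0.09 μM) was preincubated with compound in 10 mM sodium phosphate pH 7.0 with 0.01 mg/mL BSA, for 60 min at 25 °C. S2d (1 mM final) and DTNB (0.5 mM final) were added, and the initial hydrolysis rate was monitored at 412 nm. Uninhibited activity (six replicates per plate) was set as 100%; assays ran in triplicate.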

[4] = target: T2, Penicillin-binding protein 2x (Streptococcus pneumoniae serotype 4 (strain ATCC BAA-334 / TIGR4)) (UniProt P14677); experiment: Inhibition of penicillin-resistant Streptococcus pneumoniae 5204 PBP2X assessed as residual activity at 500 uM preincubated for 4 hrs before addition of substrate mixture of (R)-[2-(benzoylamino)propionylsulfanyl]acetic acid and 5,5'-dithiobis(2-nitrobenzoic acid)
T2 sequence (whole entry): T1 sequence (whole entry) with M385T
Outline: (§3)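 PBP2x-5204 (0.6 μM) preincubated with compound in 10 mM sodium phosphate pH 7.0, 70 mM D-alanine, 0.01 mg/mL BSA, 4 h, 25 °C. S2d (final 1 mM) and DTNB (final 0.5 mM) then added. Residual activity taken from initial rate at 412 nm against uninhibited enzyme (six replicates per plate). Triplicates. IC50 by nonlinear regression.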

[5] = Solubility in sodium phosphate buffer saline of pH 7.2 at 1 mM; assay type: physicochemical; details: pH 7.2, 1000 µM
[6] = target: T1, Penicillin-binding protein 2X (Streptococcus pneumoniae R6); experiment: Inhibition of penicillin-sensitive Streptococcus pneumoniae R6 PBP2X assessed as residual activity at 100 uM preincubated for 60 mins before addition of substrate mixture of (R)-[2-(benzoylamino)propionylsulfanyl]acetic acid and 5,5'-dithiobis(2-nitrobenzoic acid)
Outline: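 PBP2x-R6 (0.09 μM) preincubated with compound in 10 mM sodium phosphate pH 7.0, 0.01 mg/mL BSA, 60 min, 25 °C. S2d (final 1 mM) and DTNB (final 0.5 mM) then added. Residual activity from initial rate at 412 nm, relative to enzyme-only wells. Triplicates. Repeated with 0.01% Triton X-100 when RA <80%.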

[7] = target: D-alanyl-D-alanine carboxypeptidase (Actinomadura sp. R39) (UniProt P39045); experiment: Inhibition of Actinomadura sp. R39 penicillin-binding protein assessed as residual activity at 100 uM preincubated for 60 mins before addition of substrate mixture of (R)-[2-(benzoylamino)propionylsulfanyl]acetic acid and 5,5'-dithiobis(2-nitrobenzoic acid); outline: as §1
[8] = Solubility in sodium phosphate buffer saline of pH 7.2; assay type: physicochemical
[9] = target: T2, Penicillin-binding protein 2x (Streptococcus pneumoniae serotype 4 (strain ATCC BAA-334 / TIGR4)); experiment: Inhibition of penicillin-resistant Streptococcus pneumoniae 5204 PBP2X assessed as residual activity at 100 uM preincubated for 4 hrs before addition of substrate mixture of (R)-[2-(benzoylamino)propionylsulfanyl]acetic acid and 5,5'-dithiobis(2-nitrobenzoic acid); outline: as §3
[10] = target: D-alanyl-D-alanine carboxypeptidase (Actinomadura sp. R39) (UniProt P39045); experiment: Inhibition of Actinomadura sp. R39 penicillin-binding protein assessed as residual activity at 500 uM preincubated for 60 mins before addition of substrate mixture of (R)-[2-(benzoylamino)propionylsulfanyl]acetic acid and 5,5'-dithiobis(2-nitrobenzoic acid); outline: as §2
[11] = target: Penicillin-binding protein 2x (Streptococcus pneumoniae serotype 4 (strain ATCC BAA-334 / TIGR4), UniProt P14677); experiment: Inhibition of penicillin-resistant Streptococcus pneumoniae 5204 PBP2X preincubated for 4 hrs before addition of substrate mixture of (R)-[2-(benzoylamino)propionylsulfanyl]acetic acid and 5,5'-dithiobis(2-nitrobenzoic acid); outline: as §3
Sequence of Penicillin-binding protein 2x (P14677 whole entry, looked up): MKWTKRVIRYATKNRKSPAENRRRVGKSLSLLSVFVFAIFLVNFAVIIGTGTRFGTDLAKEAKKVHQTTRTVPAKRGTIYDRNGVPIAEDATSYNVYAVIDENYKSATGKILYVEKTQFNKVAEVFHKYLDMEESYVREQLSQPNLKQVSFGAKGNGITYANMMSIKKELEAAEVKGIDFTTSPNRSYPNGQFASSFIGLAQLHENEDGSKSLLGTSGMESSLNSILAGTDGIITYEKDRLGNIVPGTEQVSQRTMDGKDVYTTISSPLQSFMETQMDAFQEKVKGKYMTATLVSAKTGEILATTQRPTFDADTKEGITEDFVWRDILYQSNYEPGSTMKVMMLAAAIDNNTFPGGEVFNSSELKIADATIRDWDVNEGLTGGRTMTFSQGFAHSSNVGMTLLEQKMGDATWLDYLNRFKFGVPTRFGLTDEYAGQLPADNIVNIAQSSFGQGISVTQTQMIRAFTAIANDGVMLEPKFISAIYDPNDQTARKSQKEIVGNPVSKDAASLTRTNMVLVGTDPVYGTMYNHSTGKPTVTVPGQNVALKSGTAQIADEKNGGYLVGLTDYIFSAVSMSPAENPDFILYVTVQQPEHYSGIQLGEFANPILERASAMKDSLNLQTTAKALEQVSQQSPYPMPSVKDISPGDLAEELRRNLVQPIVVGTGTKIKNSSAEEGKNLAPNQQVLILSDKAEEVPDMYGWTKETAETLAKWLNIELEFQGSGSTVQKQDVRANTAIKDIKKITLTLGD

Sequence of D-alanyl-D-alanine carboxypeptidase (P39045 whole entry): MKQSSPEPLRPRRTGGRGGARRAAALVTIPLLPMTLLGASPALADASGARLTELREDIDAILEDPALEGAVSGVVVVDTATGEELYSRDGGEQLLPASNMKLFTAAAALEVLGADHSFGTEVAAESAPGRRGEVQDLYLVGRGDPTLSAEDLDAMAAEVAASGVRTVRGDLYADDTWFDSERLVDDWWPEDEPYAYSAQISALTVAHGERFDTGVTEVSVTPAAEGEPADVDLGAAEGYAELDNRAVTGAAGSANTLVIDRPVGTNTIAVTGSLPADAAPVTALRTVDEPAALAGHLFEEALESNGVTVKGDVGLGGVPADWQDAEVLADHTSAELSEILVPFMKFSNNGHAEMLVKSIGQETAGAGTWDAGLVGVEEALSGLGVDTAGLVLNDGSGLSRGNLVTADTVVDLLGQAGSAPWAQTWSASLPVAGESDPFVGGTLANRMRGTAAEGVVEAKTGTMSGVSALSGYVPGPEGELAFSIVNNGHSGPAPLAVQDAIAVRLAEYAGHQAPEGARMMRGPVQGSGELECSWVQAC
Sequence of D-alanyl-D-alanine carboxypeptidase (Actinomadura sp. R39) (P39045 whole entry): as above

## COc1ccccc1C(=O)Nc1cc(B(O)O)cc(C(=O)O)c1
[1]
  IC50: 23 µM
Streptococcus pneumoniae
  Activity: 82%

## OB(O)c1ccccc1 [PHENYLBORONIC ACID]
[2]
  inhibition: 50%
[3]
  Activity: 114%
[4]
  Activity: 78%
[5]
  solubility: Insoluble

## O=C(O)c1cc(NC(=O)c2cccs2)cc(B(O)O)c1
[1]
  IC50: 32 µM
Streptococcus pneumoniae
  Activity: 70%

## O=C(Cc1cccs1)Nc1cc(B(O)O)cc(C(=O)O)c1
[1]
  IC50: 78 µM
Streptococcus pneumoniae
  Activity: 53%

## O=C(COc1ccccc1)Nc1cc(B(O)O)cc(C(=O)O)c1
[1]
  IC50: 28 µM
Streptococcus pneumoniae
  Activity: 83%

## CN(C)c1cccc2c(S(=O)(=O)Nc3cccc(B(O)O)c3)cccc12
[3]
  Activity: 91%

## O=C(O)c1cccc(B(O)O)c1
[1]
  IC50: 400 µM

## OB(O)c1ccc(-c2ccccc2)cc1 [BIPHENYLBORONIC ACID]
[6]
  Activity: 90%
[7]
  Activity: 104%
[8]
  solubility: Insoluble
[9]
  Activity: 120%

## OB(O)c1ccc(-c2ccc(B(O)O)cc2)cc1
[6]
  Activity: 104%
[8]
  solubility: Insoluble
[9]
  Activity: 95%

## CC1(C)OB(c2cccc(C(=O)O)c2)OC1(C)C
[2]
  inhibition: > 50%
[3]
  Activity: 93%
[4]
  Activity: 98%
[10]
  Activity: 38%
[5]
  solubility: Insoluble

## OB(O)c1ccc(Oc2ccccc2)cc1
[9]
  Activity: 108%

## O=C(O)c1cc(NC(=O)c2ccccc2)cc(B(O)O)c1
[1]
  IC50: 34 µM
Streptococcus pneumoniae
  Activity: 85%

## O=C(Cc1ccccc1)Nc1cc(B(O)O)cc(C(=O)O)c1
[1]
  IC50: 88 µM

## O=C(O)c1ccc(B(O)O)s1
[11]
  IC50: > 1 mM
